Data: ChEMBL document CHEMBL1926569, “Novel (E)-1-(4-methyl-2-(alkylamino)thiazol-5-yl)-3-arylprop-2-en-1-ones as potent antimicrobial agents” (2011)
Values after ≈ are worked out from the molar mass of the structure shown.

Key:
[1] = tested on: Aspergillus niger; assay: Antifungal activity against Aspergillus niger ATCC 6275 incubated for 72 hrs followed by serial sub-cultivation for 72 hrs by serial dilution technique; assay type: functional; settings: ATCC 6275, 72 h
How it was run: (§1)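 MFC: material from 72 h malt broth microdilution wells was serially sub-cultured into fresh broth plates and incubated a further 72 h at 28 °C. Fungicidal concentration is taken from growth after sub-culture. Duplicate, repeated three times.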

[2] = tested on: Aspergillus fumigatus; assay: Ratio of ketoconazole to compound for Aspergillus fumigatus isolated from human; assay type: functional
[3] = tested on: Micrococcus flavus; assay: Antibacterial activity against Micrococcus flavus ATCC 10240 after 24 hrs by microdilution method; assay type: functional; settings: ATCC 10240, 24 h
How it was run: (§2)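 Broth microdilution in 96-well plates. Bacterial suspensions were adjusted in sterile saline to 1.0 × 10⁵ CFU/ml, prepared daily and kept at 4 °C. Compound was added to LB broth with 1.0 × 10⁴ CFU per well and shaken at 160 rpm for 24 h at […] (so in the source). MIC is the lowest concentration with no visible growth under a binocular microscope. OD655 was also read. Duplicate, repeated three times.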

[4] = tested on: Aspergillus ochraceus; assay: Antifungal activity against Aspergillus ochraceus ATCC 12066 incubated for 72 hrs followed by serial sub-cultivation for 72 hrs by serial dilution technique; assay type: functional; settings: ATCC 12066, 72 h; how it was run: as §1
[5] = tested on: Trichoderma viride; assay: Ratio of bifonazole to compound for Trichoderma viride IAM 5061; assay type: functional
[6] = tested on: Candida albicans; assay: Ratio of ketoconazole to compound for Candida albicans isolated from human; assay type: functional
[7] = tested on: Penicillium ochrochloron; assay: Antifungal activity against Penicillium ochrochloron ATCC 9112 incubated for 72 hrs followed by serial sub-cultivation for 72 hrs by serial dilution technique; assay type: functional; settings: ATCC 9112, 72 h; how it was run: as §1
[8] = tested on: Listeria monocytogenes; assay: Antibacterial activity against Listeria monocytogenes NCTC 7973 after 24 hrs by microdilution method; assay type: functional; settings: NCTC 7973, 24 h; how it was run: as §2
[9] = tested on: Aspergillus niger; assay: Antifungal activity against Aspergillus niger ATCC 6275 after 72 hrs by serial dilution technique; assay type: functional; settings: ATCC 6275, 72 h
How it was run: (§3)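 Modified microdilution in 96-well plates. Fungi were kept on malt agar at 4 °C. Spores were washed off in sterile 0.85% saline with 0.1% Tween 80. Compounds were dissolved at 1 mg/ml in 5% DMSO with 0.1% Tween 80 and added to malt broth with inoculum. Plates were shaken at 160 rpm for 72 h at 28 °C. Duplicate, repeated three times.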

[10] = tested on: Trichoderma viride; assay: Antifungal activity against Trichoderma viride IAM 5061 after 72 hrs by serial dilution technique; assay type: functional; settings: IAM 5061, 72 h; how it was run: as §3
[11] = tested on: Escherichia coli; assay: Antibacterial activity against Escherichia coli ATCC 35210 incubated for 24 hrs followed by serial sub-cultivation for 24 hrs by microdilution; assay type: functional; settings: ATCC 35210, 24 h
How it was run: (§4)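 MBC: after the 24 h LB broth microdilution (1.0 × 10⁴ CFU per well, 160 rpm), wells were serially sub-cultured into fresh broth plates and incubated a further 24 h. MBC is the lowest concentration with no visible growth, taken as 99.5% killing of the original inoculum. Duplicate, repeated three times.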

[12] = tested on: Aspergillus ochraceus; assay: Ratio of ketoconazole to compound for Aspergillus ochraceus ATCC 12066; assay type: functional
[13] = tested on: Candida albicans; assay: Ratio of bifonazole to compound for Candida albicans isolated from human; assay type: functional
[14] = tested on: Aspergillus fumigatus; assay: Antifungal activity against Aspergillus fumigatus isolated from human incubated for 72 hrs followed by serial sub-cultivation for 72 hrs by serial dilution technique; assay type: functional; how it was run: as §1
[15] = tested on: Pseudomonas aeruginosa; assay: Antibacterial activity against Pseudomonas aeruginosa ATCC 27853 incubated for 24 hrs followed by serial sub-cultivation for 24 hrs by microdilution; assay type: functional; settings: ATCC 27853, 24 h; how it was run: as §4
[16] = tested on: Aspergillus niger; assay: Ratio of bifonazole to compound for Aspergillus niger ATCC 6275; assay type: functional
[17] = tested on: Aspergillus flavus; assay: Antifungal activity against Aspergillus flavus ATCC 9643 incubated for 72 hrs followed by serial sub-cultivation for 72 hrs by serial dilution technique; assay type: functional; settings: ATCC 9643, 72 h; how it was run: as §1
[18] = tested on: Penicillium ochrochloron; assay: Ratio of ketoconazole to compound for Penicillium ochrochloron ATCC 9112; assay type: functional
[19] = tested on: Penicillium ochrochloron; assay: Antifungal activity against Penicillium ochrochloron ATCC 9112 after 72 hrs by serial dilution technique; assay type: functional; settings: ATCC 9112, 72 h; how it was run: as §3
[20] = tested on: Candida albicans; assay: Antifungal activity against Candida albicans isolated from human incubated for 72 hrs followed by serial sub-cultivation for 72 hrs by serial dilution technique; assay type: functional; how it was run: as §1
[21] = tested on: Salmonella typhimurium; assay: Antibacterial activity against Salmonella Typhimurium ATCC 13311 after 24 hrs by microdilution method; assay type: functional, Salmonella enterica subsp. enterica serovar Typhimurium; settings: Salmonella enterica, ATCC 13311, 24 h; how it was run: as §2
[22] = tested on: Pseudomonas aeruginosa; assay: Ratio of ampicillin MIC to compound MIC for Pseudomonas aeruginosa ATCC 27853; assay type: functional
[23] = tested on: Escherichia coli; assay: Antibacterial activity against Escherichia coli ATCC 35210 after 24 hrs by microdilution method; assay type: functional; settings: ATCC 35210, 24 h; how it was run: as §2
[24] = tested on: Penicillium ochrochloron; assay: Ratio of bifonazole to compound for Penicillium ochrochloron ATCC 9112; assay type: functional
[25] = tested on: Trichoderma viride; assay: Antifungal activity against Trichoderma viride IAM 5061 incubated for 72 hrs followed by serial sub-cultivation for 72 hrs by serial dilution technique; assay type: functional; settings: IAM 5061, 72 h; how it was run: as §1
[26] = tested on: Aspergillus ochraceus; assay: Antifungal activity against Aspergillus ochraceus after 72 hrs by serial dilution technique
[27] = tested on: Talaromyces funiculosus; assay: Antifungal activity against Penicillium funiculosum ATCC 36839 after 72 hrs by serial dilution technique; assay type: functional; settings: ATCC 36839, 72 h; how it was run: as §3
[28] = tested on: Staphylococcus aureus; assay: Antibacterial activity against Staphylococcus aureus ATCC 6538 incubated for 24 hrs followed by serial sub-cultivation for 24 hrs by microdilution method; assay type: functional; settings: ATCC 6538, 24 h; how it was run: as §4
[29] = tested on: Bacillus cereus; assay: Antibacterial activity against clinical isolate of Bacillus cereus incubated for 24 hrs followed by serial sub-cultivation for 24 hrs by microdilution; assay type: functional; how it was run: as §4
[30] = tested on: Talaromyces funiculosus; assay: Ratio of bifonazole to compound for Penicillium funiculosum ATCC 36839; assay type: functional
[31] = tested on: Staphylococcus aureus; assay: Antibacterial activity against Staphylococcus aureus ATCC 6538 after 24 hrs by microdilution method; assay type: functional; settings: ATCC 6538, 24 h; how it was run: as §2
[32] = tested on: Listeria monocytogenes; assay: Antibacterial activity against Listeria monocytogenes NCTC 7973 incubated for 24 hrs followed by serial sub-cultivation for 24 hrs by microdilution; assay type: functional; settings: NCTC 7973, 24 h; how it was run: as §4
[33] = tested on: Aspergillus ochraceus; assay: Ratio of bifonazole to compound for Aspergillus ochraceus ATCC 12066; assay type: functional
[34] = tested on: Bacillus cereus; assay: Antibacterial activity against clinical isolate of Bacillus cereus after 24 hrs by microdilution method; assay type: functional; how it was run: as §2
[35] = tested on: Aspergillus ochraceus; assay: Antifungal activity against Aspergillus ochraceus ATCC 12066 after 72 hrs by serial dilution technique; assay type: functional; settings: ATCC 12066, 72 h; how it was run: as §3
[36] = tested on: Micrococcus flavus; assay: Antibacterial activity against Micrococcus flavus ATCC 10240 incubated for 24 hrs followed by serial sub-cultivation for 24 hrs by microdilution; assay type: functional; settings: ATCC 10240, 24 h; how it was run: as §4
[37] = tested on: Aspergillus flavus; assay: Antifungal activity against Aspergillus flavus ATCC 9643 after 72 hrs by serial dilution technique; assay type: functional; settings: ATCC 9643, 72 h; how it was run: as §3
[38] = tested on: Pseudomonas aeruginosa; assay: Antibacterial activity against Pseudomonas aeruginosa ATCC 27853 after 24 hrs by microdilution method; assay type: functional; settings: ATCC 27853, 24 h; how it was run: as §2
[39] = tested on: Talaromyces funiculosus; assay: Antifungal activity against Penicillium funiculosum ATCC 36839 incubated for 72 hrs followed by serial sub-cultivation for 72 hrs by serial dilution technique; assay type: functional; settings: ATCC 36839, 72 h; how it was run: as §1
[40] = tested on: Salmonella typhimurium; assay: Antibacterial activity against Salmonella Typhimurium ATCC 13311 incubated for 24 hrs followed by serial sub-cultivation for 24 hrs by microdilution; assay type: functional, Salmonella enterica subsp. enterica serovar Typhimurium; settings: Salmonella enterica, ATCC 13311, 24 h; how it was run: as §4
[41] = tested on: Enterococcus faecalis; assay: Antibacterial activity against Enterococcus faecalis isolated from human after 24 hrs by microdilution method; assay type: functional; how it was run: as §2
[42] = tested on: Enterococcus faecalis; assay: Antibacterial activity against Enterococcus faecalis isolated from human incubated for 24 hrs followed by serial sub-cultivation for 24 hrs by microdilution; assay type: functional; how it was run: as §4
[43] = tested on: Candida albicans; assay: Antifungal activity against Candida albicans isolated from human after 72 hrs by serial dilution technique; assay type: functional; how it was run: as §3

CNc1nc(C)c(C(=O)/C=C/c2cccc(Br)c2)s1
MFC [1]: 59.3 µM (≈ 20 µg/mL) | Ratio [2]: 10 | MIC [3]: 14.8 µM (≈ 4.99 µg/mL) | MFC [4]: 59.3 µM (≈ 20 µg/mL) | Ratio [5]: 10 | Ratio [6]: 10 | MFC [7]: 59.3 µM (≈ 20 µg/mL) | MIC [8]: 89 µM (≈ 30 µg/mL) | MIC [9]: 44.5 µM (≈ 15 µg/mL) | MIC [10]: 29.7 µM (≈ 10 µg/mL) | MBC [11]: 74.2 µM (≈ 25 µg/mL) | Ratio [12]: 10 | Ratio [13]: 10 | MFC [14]: 59.3 µM (≈ 20 µg/mL) | MBC [15]: 74.2 µM (≈ 25 µg/mL) | Ratio [16]: 10 | MFC [17]: 74.2 µM (≈ 25 µg/mL) | Ratio [18]: 10 | MIC [19]: 29.7 µM (≈ 10 µg/mL) | MFC [20]: 59.3 µM (≈ 20 µg/mL) | MIC [21]: 59.3 µM (≈ 20 µg/mL) | Ratio [22]: 10 | MIC [23]: 74.2 µM (≈ 25 µg/mL) | Ratio [24]: 10 | MFC [25]: 59.3 µM (≈ 20 µg/mL) | MIC [26]: 29.7 µM (≈ 10 µg/mL) | MIC [27]: 29.7 µM (≈ 10 µg/mL) | MBC [28]: 74.2 µM (≈ 25 µg/mL) | MBC [29]: 74.2 µM (≈ 25 µg/mL) | Ratio [30]: 10 | MIC [31]: 59.3 µM (≈ 20 µg/mL) | MBC [32]: 89 µM (≈ 30 µg/mL) | Ratio [33]: 10 | MIC [34]: 99.3 µM (≈ 33.5 µg/mL) | MIC [35]: 29.7 µM (≈ 10 µg/mL) | MBC [36]: 59.3 µM (≈ 20 µg/mL) | MIC [37]: 29.7 µM (≈ 10 µg/mL) | MIC [38]: 74.2 µM (≈ 25 µg/mL) | MFC [39]: 59.3 µM (≈ 20 µg/mL) | MBC [40]: 74.2 µM (≈ 25 µg/mL) | MIC [41]: 74.2 µM (≈ 25 µg/mL) | MBC [42]: 74.2 µM (≈ 25 µg/mL) | MIC [43]: 44.5 µM (≈ 15 µg/mL)
